What was measured:
[1] = Inhibition of butter milk XOD (unknown origin) at 100 uM using xanthine as substrate after 8 mins relative to control
Method in brief: (§1)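 Butter-milk xanthine oxidase in 100 mM phosphate buffer, pH 7.6, with compound added in DMSO. Reaction started with 500 μM xanthine (solution concentration) at rt and stopped after 8 min with 1N HCl. Absorbance at 290 nm was compared with enzyme-activity and blank wells to calculate % inhibition.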

[2] = Inhibition of butter milk XOD (unknown origin) at 10 uM using xanthine as substrate after 8 mins relative to control; method in brief: as §1
[3] = Antioxidant activity assessed as inhibition of DPPH radical at 100 uM incubated for 20 mins measured for 60 mins relative to control; format: functional
Method in brief: (§2)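 DPPH (40 μL of 1 mM stock) in EtOH; test compound added from 2 mM or 10 mM DMSO stocks at rt. Absorbance at 517 nm read continuously for 60 min. Radical trapping capacity was calculated from the 20 min reading.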

[4] = target: T1, Amyloid-beta precursor protein (Homo sapiens, UniProt P05067); assay: Inhibition of QD-labeled amyloid beta (1 to 42) (unknown origin) aggregation assessed as change in fluorescence at 20.3 uM after 24 hrs by inverted fluorescence microscopic method (reference value: 6.77)
T1 sequence (P05067 whole entry): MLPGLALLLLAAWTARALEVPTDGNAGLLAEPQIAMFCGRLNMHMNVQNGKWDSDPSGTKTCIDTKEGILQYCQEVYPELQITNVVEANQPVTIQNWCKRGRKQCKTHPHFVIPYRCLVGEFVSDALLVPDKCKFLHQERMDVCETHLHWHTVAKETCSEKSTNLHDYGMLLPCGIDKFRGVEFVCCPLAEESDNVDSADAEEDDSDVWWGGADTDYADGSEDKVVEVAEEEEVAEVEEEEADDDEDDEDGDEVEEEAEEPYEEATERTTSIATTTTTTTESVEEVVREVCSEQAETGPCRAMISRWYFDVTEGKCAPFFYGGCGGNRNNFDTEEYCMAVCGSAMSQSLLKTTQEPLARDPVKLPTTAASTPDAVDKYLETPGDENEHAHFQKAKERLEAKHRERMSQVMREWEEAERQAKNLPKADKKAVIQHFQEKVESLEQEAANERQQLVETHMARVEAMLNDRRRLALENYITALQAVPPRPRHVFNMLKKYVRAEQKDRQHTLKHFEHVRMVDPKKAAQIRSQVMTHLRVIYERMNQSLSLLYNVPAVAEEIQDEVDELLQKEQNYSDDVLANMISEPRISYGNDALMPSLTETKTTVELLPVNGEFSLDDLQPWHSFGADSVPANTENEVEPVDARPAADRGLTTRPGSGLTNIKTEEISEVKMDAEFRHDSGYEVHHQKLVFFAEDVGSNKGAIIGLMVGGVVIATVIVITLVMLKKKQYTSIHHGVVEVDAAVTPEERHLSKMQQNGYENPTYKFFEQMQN
Method in brief: (§3)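 Aβ(1-42) (30 μM) was co-incubated with 30 nM QD-labeled Aβ(1-42) and compound in PBS containing 5% EtOH and 3% DMSO at 37°C for 24 h. Coaggregates were imaged by inverted fluorescence microscope with a colour CCD camera. The read-out was the SD of fluorescence intensity over the central 100 × 100 pixels. Aggregation parameters came from Boltzmann fitting of SD versus time, compared with the no-inhibitor control.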

[5] = Antioxidant activity assessed as inhibition of DPPH radical at 500 uM incubated for 20 mins measured for 60 mins relative to control; format: functional; method in brief: as §2
[6] = target: T1, Amyloid-beta precursor protein; assay: Inhibition of QD-labeled amyloid beta (1 to 42) (unknown origin) aggregation assessed as lag time of aggregation at 20.3 uM after 24 hrs by inverted fluorescence microscopic method (reference value: 4.44 mins)
[7] = target: T1, Amyloid-beta precursor protein; assay: Inhibition of QD-labeled amyloid beta (1 to 42) (unknown origin) aggregation assessed as aggregation growth rate at 20.3 uM after 24 hrs by inverted fluorescence microscopic method (reference value: 0.533 /min)
[8] = target: T1, Amyloid-beta precursor protein; assay: Inhibition of QD-labeled amyloid beta (1 to 42) (unknown origin) aggregation after 24 hrs by inverted fluorescence microscopic method
Method in brief: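 Modified MSHTS: 30 μM Aβ(1-42) plus 30 nM QD-labeled Aβ(1-42) with serial compound concentrations in PBS containing 5% EtOH and 3% DMSO, 37°C, 24 h. Coaggregates were imaged by inverted fluorescence microscopy with a color CCD. SD of pixel fluorescence in the well centre (100×100 pixels) was plotted against concentration, and EC50 was fitted by global EC50-shift fitting.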

[9] = Inhibition of butter milk XOD (unknown origin) at 1 uM using xanthine as substrate after 8 mins relative to control
Method in brief: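 Buttermilk xanthine oxidase in 100 mM phosphate buffer pH 7.6 was mixed with compound in DMSO. The reaction was started with xanthine solution (500 μM as added) and run at rt for 8 min, then stopped with 1N HCl. Absorbance was read at 290 nm, and % inhibition was calculated against enzyme-activity and blank wells.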

[10] = target: T1, Amyloid-beta precursor protein; assay: Inhibition of QD-labeled amyloid beta (1 to 42) (unknown origin) aggregation assessed as aggregation growth rate at 5.13 uM after 24 hrs by inverted fluorescence microscopic method (reference value: 0.533 /min)
[11] = target: T1, Amyloid-beta precursor protein; assay: Inhibition of QD-labeled amyloid beta (1 to 42) (unknown origin) aggregation assessed as lag time of aggregation at 5.13 uM after 24 hrs by inverted fluorescence microscopic method (reference value: 4.44 mins)
[12] = target: T1, Amyloid-beta precursor protein; assay: Inhibition of QD-labeled amyloid beta (1 to 42) (unknown origin) aggregation assessed as change in fluorescence at 5.13 uM after 24 hrs by inverted fluorescence microscopic method (reference value: 6.77); method in brief: as §3

SMILES	inhibition [1]	inhibition [2]	inhibition [3]	Flu intensity [4]	inhibition [5]	TIME [6]	K [7]	EC50 [8]	inhibition [9]	K [10]	TIME [11]	Flu intensity [12]
O=C(/C=C/c1ccc(O)c(O)c1)O[C@H](Cc1ccc(O)c(O)c1)C(=O)O [ROSMARINIC ACID]	27%	< 10%	47%	3.4	66%	0.093 h	0.508 min⁻¹	20.3 µM	–	–	–	–
CCCCCCCCCOC(=O)/C=C/c1ccc(O)c(O)c1	40%	< 10%	45%	–	61%	–	–	9.52 µM	–	–	–	–
O=C(CCc1ccc(O)c(O)c1)OCCc1ccc(O)c(O)c1	21%	< 10%	37%	–	49%	–	–	14.9 µM	–	–	–	–
O=C(/C=C/c1ccccc1)OCCc1ccccc1 [PHENETHYL CINNAMATE]	< 10%	< 10%	< 10%	–	< 10%	–	–	1040 µM	–	–	–	–
COc1ccc(CCOC(=O)/C=C/c2ccc(O)c(O)c2)cc1OC	43%	50%	43%	–	59%	–	–	39.5 µM	–	–	–	–
CCCOC(=O)/C=C/c1ccc(O)c(O)c1	61%	< 10%	46%	–	63%	–	–	24.7 µM	–	–	–	–
CCCCCOC(=O)/C=C/c1ccc(O)c(O)c1	> 90%	11%	46%	–	62%	–	–	2.58 µM	–	–	–	–
CCCCCNC(=O)/C=C/c1ccc(O)c(O)c1	33%	< 10%	40%	–	53%	–	–	11.4 µM	–	–	–	–
O=C(/C=C/c1ccc(O)c(O)c1)NCCc1ccc(O)c(O)c1	30%	< 10%	47%	–	64%	–	–	69 µM	–	–	–	–
Oc1ncnc2[nH]ncc12	–	> 90%	–	–	–	–	–	–	< 10%	–	–	–
O=C(O)/C=C/c1ccc(O)c(O)c1 [CAFFEIC ACID]	< 10%	< 10%	49%	–	63%	–	–	216 µM	–	–	–	–
O=C(/C=C/c1ccc(O)c(O)c1)OCCc1ccccc1 [CAFFEIC ACID PHENETHYL ESTER]	62%	< 10%	35%	–	51%	–	–	8.41 µM	–	–	–	–
C=CCOC(=O)/C=C/c1ccc(O)c(O)c1	22%	< 10%	46%	–	62%	–	–	23.2 µM	–	–	–	–
O=C(CCc1ccccc1)OCCc1ccccc1	< 10%	< 10%	< 10%	–	< 10%	–	–	4540 µM	–	–	–	–
O=C(/C=C/c1ccccc1)OCCc1ccc(O)c(O)c1	22%	< 10%	40%	–	56%	–	–	7.95 µM	–	–	–	–
CCCCCCCOC(=O)/C=C/c1ccc(O)c(O)c1	25%	11%	46%	–	63%	–	–	10.4 µM	–	–	–	–
O=C(CCc1ccccc1)OCCc1ccc(O)c(O)c1	< 10%	< 10%	38%	–	54%	–	–	5.93 µM	–	–	–	–
NC(=O)C(Cc1ccc(O)c(O)c1)OC(=O)/C=C/c1ccc(O)c(O)c1 (stereo not given)	82%	38%	39%	–	48%	–	–	21.9 µM	–	–	–	–
COc1ccc(CCOC(=O)CCc2ccccc2)cc1OC	< 10%	< 10%	< 10%	–	< 10%	–	–	274 µM	–	–	–	–
O=C(/C=C/c1ccc(O)c(O)c1)OCCCCCCO	51%	< 10%	42%	–	55%	–	–	54.8 µM	–	–	–	–
CC1=NN(c2ccccc2)C(=O)C1	–	–	50 to 53%	–	71 to 75%	–	–	–	–	–	–	–
CCCCCCOC(=O)/C=C/c1ccc(O)c(O)c1 [HEXYLCAFFEATE]	< 10%	10%	45%	–	61%	–	–	5.13 µM	–	0.19 min⁻¹	0.0183 h	3.68
CCCCOC(=O)/C=C/c1ccc(O)c(O)c1 [BUTYL CAFFEATE]	> 90%	< 10%	46%	–	62%	–	–	12 µM	–	–	–	–
COC(=O)/C=C/c1ccc(O)c(O)c1 [METHYLCAFFEATE]	65%	< 10%	48%	–	64%	–	–	67.7 µM	–	–	–	–
CCCCCCC(=O)/C=C/c1ccc(O)c(O)c1	76%	12%	48%	–	62%	–	–	2.82 µM	–	–	–	–
O=C(/C=C/c1ccc(O)c(O)c1)OCCc1ccc(O)c(O)c1	80%	26%	37%	–	46%	–	–	20.6 µM	–	–	–	–
O=C(/C=C/c1ccc(O)c(O)c1)OCCCCCO	84%	< 10%	41%	–	54%	–	–	80.1 µM	–	–	–	–
